Experimental data published in ChEMBL document CHEMBL1125418, “Antimycobacterial activity of a series of pyrazinoic acid esters” (1992).
Converted amounts (≈) assume the structure as drawn.

Legend:
Format in all cases: functional
[1] = tested on: Mycobacterium tuberculosis; test: In vitro activity against Mycobacterium. tuberculosis (strain type-BUR)at pH 5.8
[2] = tested on: Mycobacterium tuberculosis; test: In vitro activity against Mycobacterium. tuberculosis (strain type-BUR)at pH 6.6
In short: (§1)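 Twofold serial dilutions (200–3.12 µg/mL) in 7H10 agar with 10% OADC enrichment at pH 6.6, in compartmented plates. Plates were stored at 4 °C and used within 24–48 h. A no-drug compartment served as control for each isolate. Plates were incubated for 4 weeks at 37 °C. MIC was the lowest concentration giving 99% (2 log) growth inhibition.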

[3] = tested on: Mycobacterium tuberculosis; test: In vitro activity against Mycobacterium. tuberculosis (strain type-ATCC 35828)at pH 6.6; in short: as §1
Mycobacterium kansasii [4] = test: In vitro activity against Mycobacterium. kansasii (strain type-SWK)at pH 5.8
In short: (§2)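 Pyrazinamide-resistant isolate SWK tested on Middlebrook 7H10 agar plus 10% OADC adjusted to pH 5.8. Compartmented plates hold 2-fold dilutions from 200 to 3.12 µg/mL, prepared 24–48 h before use and kept at 4 °C, with a drug-free compartment. Incubation was 37 °C for 4 weeks. MIC is the lowest level causing 99% (2 log) growth inhibition.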

[5] = tested on: Mycobacterium tuberculosis; test: In vitro activity against Mycobacterium. tuberculosis (strain type-ATCC 35828)at pH 5.8
In short: (§3)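 Middlebrook 7H10 agar plus 10% OADC at pH 5.8 in compartmented plates, with serial twofold dilutions from 200 to 3.12 µg/mL. Plates were prepared 24–48 h before use and stored at 4 °C. A drug-free compartment was included per isolate. Incubation was 37 °C for 4 weeks. MIC was the lowest level producing 99% (2 log) inhibition of growth.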

Mycobacterium kansasii [6] = test: In vitro activity against Mycobacterium. kansasii (strain type-SWK) […]
[7] = tested on: Mycobacterium tuberculosis; test: In vitro activity against Mycobacterium strain ATCC 35828 (Mycobacterium tuberculosis)
In short: (§4)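 Agar dilution in compartmented plates of Middlebrook 7H10 agar with 10% OADC, adjusted to pH 5.8 or pH 6.6. Twofold compound dilutions spanned 200–3.12 µg/mL. Plates were made 24–48 h ahead and held at 4 °C. MIC (µg/mL) was the lowest concentration giving 99% (2 log) growth inhibition.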

[8] = tested on: Mycobacterium tuberculosis; test: In vitro activity against Mycobacterium strain BAK (Mycobacterium tuberculosis)
[9] = tested on: Mycobacterium tuberculosis; test: In vitro activity against Mycobacterium strain BUR (Mycobacterium tuberculosis); in short: as §4
[10] = tested on: Mycobacterium tuberculosis; test: In vitro activity against Mycobacterium tuberculosis (strain type-BUR) at pH 5.8; in short: as §3
[11] = tested on: Mycobacterium tuberculosis; test: In vitro activity against Mycobacterium strain CES (Mycobacterium tuberculosis); in short: as §4
[12] = tested on: Mycobacterium tuberculosis; test: In vitro activity against Mycobacterium strain DOL (Mycobacterium tuberculosis)
[13] = tested on: Mycobacterium tuberculosis; test: In vitro activity against Mycobacterium strain DOU (Mycobacterium tuberculosis); in short: as §4
[14] = tested on: Mycobacterium tuberculosis; test: In vitro inhibitory activity against Mycobacterium tuberculosis (strain type-ATCC 35828) pH 6.6; in short: as §1
[15] = tested on: Mycobacterium tuberculosis; test: In vitro inhibitory activity against Mycobacterium tuberculosis (strain type-ATCC 35828)at pH 5.8; in short: as §3
[16] = tested on: Mycobacterium tuberculosis; test: In vitro activity against Mycobacterium strain GLA (Mycobacterium tuberculosis)
Mycobacterium kansasii [17] = test: In vitro inhibitory activity against Mycobacterium kansasii (strain type-SWK) pH 6.6
In short: (§5)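 MIC for pyrazinamide-resistant isolate SWK by agar dilution in Middlebrook 7H10 with 10% OADC at pH 6.6. Serial 2-fold dilutions run 200–3.12 µg/mL in compartmented plates prepared 24–48 h in advance and stored at 4 °C. A drug-free control is included. Plates were held at 37 °C for 4 weeks. The endpoint is 99% (2 log) inhibition of growth.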

Mycobacterium kansasii [18] = test: In vitro inhibitory activity against Mycobacterium kansasii (strain type-SWK)at pH 5.8; in short: as §2
Mycobacterium kansasii [19] = test: In vitro activity against Mycobacterium strain SWK (Mycobacterium kansasii)
In short: (§6)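 Agar dilution MIC against pyrazinamide-resistant clinical isolates on Middlebrook 7H10 agar with 10% OADC at pH 5.8 or pH 6.6. Serial 2-fold dilutions span 200–3.12 µg/mL in compartmented plates made 24–48 h ahead and stored at 4 °C. Each isolate has a drug-free control. Plates were incubated at 37 °C for 4 weeks. MIC is the lowest concentration giving 99% (2 log) growth inhibition.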

[20] = tested on: Mycobacterium tuberculosis; test: In vitro inhibitory activity against Mycobacterium tuberculosis (strain type-H37Rv) at pH 6.6; conditions: Mycobacterium tuberculosis; read-out: MIC
[21] = tested on: Mycobacterium tuberculosis; test: In vitro inhibitory activity against Mycobacterium tuberculosis (strain type-H37Rv) at pH 5.8; in short: as §3
[22] = tested on: Mycobacterium tuberculosis; test: In vitro activity against Mycobacterium strain ING (Mycobacterium tuberculosis); in short: as §4
[23] = tested on: Mycobacterium tuberculosis; test: In vitro activity against Mycobacterium strain LEL (Mycobacterium tuberculosis)
[24] = tested on: Mycobacterium tuberculosis; test: In vitro activity against Mycobacterium strain MCQ (Mycobacterium tuberculosis); in short: as §4
[25] = tested on: Mycobacterium tuberculosis; test: In vitro activity against Mycobacterium strain SMA (Mycobacterium tuberculosis)
[26] = tested on: Mycobacterium tuberculosis; test: In vitro activity against Mycobacterium strain WOO (Mycobacterium tuberculosis); in short: as §4
[27] = tested on: Mycobacterium tuberculosis; test: In vitro activity against Mycobacterium strain DUB (Mycobacterium tuberculosis); conditions: Mycobacterium tuberculosis; read-out: MIC
Mycobacterium kansasii [28] = test: In vitro activity against Mycobacterium strain SCH (Mycobacterium kansasii); in short: as §6
[29] = tested on: Mycobacterium tuberculosis; test: In vitro activity against Mycobacterium. tuberculosis (strain type-ATCC 35828) at pH 6.6; in short: as §1
Mycobacterium kansasii [30] = test: In vitro activity against Mycobacterium. kansasii (strain type-SWK) pH 6.6; in short: as §5
[31] = tested on: Mycobacterium tuberculosis; test: (§7) In vitro activity against Mycobacterium. tuberculosis (strain type-H37Rv) at pH 6.6; in short: as §1
[32] = tested on: Mycobacterium tuberculosis; test: In vitro activity against Mycobacterium. tuberculosis (strain type-H37Rv) at pH 5.8
Mycobacterium kansasii [33] = test: In vitro activity against Mycobacterium. kansasii (strain type-SWK)at pH 6.6; in short: as §5
[34] = tested on: Mycobacterium tuberculosis; test: as §7; remark: listed apart in the source
Mycobacterium kansasii [35] = test: In vitro activity against Mycobacterium. kansasii (strain type-SWK).at pH 5.8; in short: as §2
Mycobacterium kansasii [36] = test: In vitro activity against Mycobacterium. kansasii (strain type-SWK).at pH 6.6; in short: as §5
[37] = Mycobacterium tuberculosis, read-out: MIC

Row | SMILES | MIC [1, 37] | MIC [3] | MIC (Mycobacterium kansasii [4]) | MIC [5] | MIC [7] | MIC [8, 37] | MIC [9] | MIC [11] | MIC [12, 37] | MIC [13] | MIC (Mycobacterium kansasii [19]) | MIC [22] | MIC [24] | MIC [25, 37] | MIC [26] | MIC [27] | MIC (Mycobacterium kansasii [28]) | MIC [32, 37] | further results
1 | CC(C)(C)c1ccc(OC(=O)c2cnccn2)cc1 | 25 µg/mL (≈ 97.5 µM) | 25 µg/mL (≈ 97.5 µM) | 25 µg/mL (≈ 97.5 µM) | 25 µg/mL (≈ 97.5 µM) | – | – | – | – | – | – | – | – | – | – | – | – | – | – | MIC [2]: 50 µg/mL (≈ 195 µM)
2 | O=C(OCCCl)c1cnccn1 | 6.25 µg/mL (≈ 33.5 µM) | – | – | 25 µg/mL (≈ 134 µM) | – | – | – | – | – | – | – | – | – | – | – | – | – | – | MIC (Mycobacterium kansasii [6]): 25 µg/mL (≈ 134 µM)
3 | CN(C)CCOC(=O)c1cnccn1 | – | – | – | – | 50 µg/mL (≈ 256 µM) | 25 µg/mL (≈ 128 µM) | 25 µg/mL (≈ 128 µM) | 25 µg/mL (≈ 128 µM) | 12.5 µg/mL (≈ 64 µM) | 25 µg/mL (≈ 128 µM) | 100 µg/mL (≈ 512 µM) | 25 µg/mL (≈ 128 µM) | 25 µg/mL (≈ 128 µM) | 25 µg/mL (≈ 128 µM) | 25 µg/mL (≈ 128 µM) | 25 µg/mL (≈ 128 µM) | 50 µg/mL (≈ 256 µM) | – | MIC [10]: 25 µg/mL (≈ 128 µM); MIC [14]: > 200 µg/mL; MIC [15]: 25 µg/mL (≈ 128 µM); MIC [16, 37]: 25 µg/mL (≈ 128 µM); MIC (Mycobacterium kansasii [17]): > 200 µg/mL; MIC (Mycobacterium kansasii [18]): 200 µg/mL (≈ 1020 µM); MIC [20]: 100 µg/mL (≈ 512 µM); MIC [21]: 12.5 µg/mL (≈ 64 µM); MIC [23, 37]: 25 µg/mL (≈ 128 µM)
4 | O=C(OCC(F)(F)F)c1cnccn1 | 25 µg/mL (≈ 121 µM) | – | 100 µg/mL (≈ 485 µM) | 25 µg/mL (≈ 121 µM) | 25 µg/mL (≈ 121 µM) | 25 µg/mL (≈ 121 µM) | 25 µg/mL (≈ 121 µM) | 12.5 µg/mL (≈ 60.6 µM) | – | 100 µg/mL (≈ 485 µM) | 200 µg/mL (≈ 970 µM) | 25 µg/mL (≈ 121 µM) | 25 µg/mL (≈ 121 µM) | – | 25 µg/mL (≈ 121 µM) | 25 µg/mL (≈ 121 µM) | 25 µg/mL (≈ 121 µM) | 25 µg/mL (≈ 121 µM) | MIC [12]: 25 µg/mL (≈ 121 µM); MIC [29]: > 200 µg/mL; MIC [16, 37]: 12.5 µg/mL (≈ 60.6 µM); MIC (Mycobacterium kansasii [30]): > 200 µg/mL; MIC [31]: 100 µg/mL (≈ 485 µM); MIC [23]: 50 µg/mL (≈ 243 µM); MIC [25]: 25 µg/mL (≈ 121 µM)
5 | Cc1ccc(OC(=O)c2cnccn2)cc1 | – | 200 µg/mL (≈ 934 µM) | 12.5 µg/mL (≈ 58.4 µM) | 12.5 µg/mL (≈ 58.4 µM) | 12.5 µg/mL (≈ 58.4 µM) | – | 12.5 µg/mL (≈ 58.4 µM) | 12.5 µg/mL (≈ 58.4 µM) | 6.25 µg/mL (≈ 29.2 µM) | 12.5 µg/mL (≈ 58.4 µM) | 12.5 µg/mL (≈ 58.4 µM) | 25 µg/mL (≈ 117 µM) | 6.25 µg/mL (≈ 29.2 µM) | 25 µg/mL (≈ 117 µM) | 25 µg/mL (≈ 117 µM) | 25 µg/mL (≈ 117 µM) | 12.5 µg/mL (≈ 58.4 µM) | – | MIC [8]: 12.5 µg/mL (≈ 58.4 µM); MIC [1]: 12.5 µg/mL (≈ 58.4 µM); MIC [2]: 100 µg/mL (≈ 467 µM); MIC (Mycobacterium kansasii [33]): 200 µg/mL (≈ 934 µM); MIC [16]: 6.25 µg/mL (≈ 29.2 µM); MIC [32]: 12.5 µg/mL (≈ 58.4 µM); MIC [34]: 25 µg/mL (≈ 117 µM); MIC [23]: 12.5 µg/mL (≈ 58.4 µM)
6 | O=C(Oc1ccc([N+](=O)[O-])cc1)c1cnccn1 | 12.5 µg/mL (≈ 51 µM) | 200 µg/mL (≈ 816 µM) | – | 25 µg/mL (≈ 102 µM) | – | – | – | – | – | – | – | – | – | – | – | – | – | 12.5 µg/mL (≈ 51 µM) | MIC (Mycobacterium kansasii [35]): 25 µg/mL (≈ 102 µM); MIC (Mycobacterium kansasii [36]): 200 µg/mL (≈ 816 µM); MIC [34, 37]: 50 µg/mL (≈ 204 µM)
7 | CCCOC(=O)c1cnccn1 | < 3.12 µg/mL | 25 µg/mL (≈ 150 µM) | – | 6.25 µg/mL (≈ 37.6 µM) | 6.25 µg/mL (≈ 37.6 µM) | < 3.12 µg/mL | < 3.12 µg/mL | < 3.12 µg/mL | < 3.12 µg/mL | < 3.12 µg/mL | 6.25 µg/mL (≈ 37.6 µM) | < 3.12 µg/mL | < 3.12 µg/mL | < 3.12 µg/mL | – | < 3.12 µg/mL | 12.5 µg/mL (≈ 75.2 µM) | < 3.12 µg/mL | MIC (Mycobacterium kansasii [35]): < 3.12 µg/mL; MIC (Mycobacterium kansasii [36]): 12.5 µg/mL (≈ 75.2 µM); MIC [16]: 6.25 µg/mL (≈ 37.6 µM); MIC [34]: 25 µg/mL (≈ 150 µM); MIC [23, 37]: 6.25 µg/mL (≈ 37.6 µM)
